High-throughput results as filed in PubChem.
This is a sample that favours compounds with a hit; in the whole collection about 1.8% have one here.
STAT3 activator – STAT3 signaling activation. U3A cells, IL-6 STAT3-luciferase reporter, luminescence; 100% = signal with IL-6 EC80 alone. activation (% of control), % at 5.6 µM. actives 0.91% (n = 190,000);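 active = activation above the screen-wide mean of compound activation plus 3 SD, cut at about 130% in these data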;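 also: 0% = background luminescence of wells with medium and substrate only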
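Test system: human U3A cells carrying STAT3-luciferase construct; control set: IL-6-only wells as 100% reference; timing: compound pre-incubation 1 h before IL-6, then 6 h stimulation at 37 °C; also added: IL-6 stimulus at 33 ng/mL final; evaluation: % activation versus median of IL-6-stimulated wells; detection: reporter luminescence signal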
C8 TRAIL sens – sensitizes caspase-8 expressing cells to TRAIL | actives 1% (n = 360,000) | AID 624354 | inhibition (viability loss, TRAIL sensitization), % at 10 µM | NB7+C8 cells + TRAIL, ATPlite viability luminescence;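 active = compounds causing at least 50% loss of cell viability in the single-dose screen, relative to plate controls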
PPC-1+TRAIL kill – kills PPC-1 cancer cells in the presence of TRAIL; actives 0.41% (n = 220,000); PPC-1 cells + TRAIL, ATPLite viability luminescence; cell killing (% activity), % at 4 µM or 5 µM; AID 1443;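 active = cell killing above 50% in the first pass at 4 µM, then a duplicate retest at 5 µM averaging 50% or more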;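 also: plate controls were cells with TRAIL plus DMSO for no effect and medium-only wells lacking cells for full effect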
STAT1 inh – STAT1 signaling inhibition | inhibition, % at 5.5 µM | NIH 3T3 STAT1-luciferase reporter, IFN-gamma, luminescence | actives 0.35% (n = 200,000);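 active = inhibition above a set limit, the mean inhibition across all tested compounds plus 3 SD, cut at about 34% in these data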;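 also: 0% = IFN-gamma with DMSO and 100% = IFN-gamma with 300 µM nifuroxazide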
STAT3 inh – inhibitors of IL-6 induced STAT3 signaling; actives 0.89% (n = 190,000); AID 862; inhibition, % at 5.5 µM; U3A cells, IL-6 STAT3-luciferase reporter, luminescence; host cell line lacks STAT1;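 active = inhibition above the mean inhibition across all screened compounds plus 3 SD, cut at about 44% in these data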;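 also: 0% = DMSO only wells and 100% = 100 µM nifuroxazide control wells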
PPC-1 tox – PPC-1 cell cytotoxicity; PPC-1 viability, ATPlite luminescence, overnight; shares compounds with PPC-1+TRAIL kill; cytotoxicity, % at 5 µM; actives 50% (n = 1,200);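 active = reconfirmed compounds whose average cytotoxicity reaches 50% or more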;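 also: 0% = DMSO-treated cells and 100% = wells holding medium but no cells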
* marks the source's active call; other numbers are inactive results; . = no result shown.

SMILES	STAT3 activator	C8 TRAIL sens	PPC-1+TRAIL kill	STAT1 inh	STAT3 inh	PPC-1 tox
O=C(NCCc1ccccc1)C1CCC(CNc2c(N3CCCCC3)c(=O)c2=O)CC1 (stereo not given)	99	14	12	9	0	.
CC(C)NC(=O)COC(=O)c1cc(F)c(F)cc1Cl	102	0	10	0	-2	15
O=C(NC(=O)c1ccccc1O)c1ccc2c(c1)CCO2	.	74*	69*	.	.	68*
Cc1nc2cc(NC(=O)N3c4ccccc4CC3C)ccc2n1C (stereo not given)	73	65*	68*	-35	35	63*
Cc1cccc(OCC(=O)Nc2cc(NC(=O)COc3cccc(C)c3C)cc(C(=O)O)c2)c1C	.	-2	.	.	.	.
CCOC(=O)c1ccccc1NC(=O)CSc1ccc(-c2cccnc2)nn1	101	-1	-1	17	4	-6
O=C(O)c1cccc(N/N=C/c2ccc(OC(F)(F)F)cc2)c1	.	21	.	.	.	.
Cc1ccc(S(=O)(=O)NCC(=O)NC2CCCCCC2)cc1	95	-32	8	0	11	-3
COc1ccc(-c2n(CC(=O)OC3CC(C)CCC3C(C)C)c3ccccc3[n+]2C)cc1 (stereo not given)	58	46	45	57*	52*	52*
Cc1cc(/C=C2/C(=N)N3C(=NC2=O)SN=C3S(C)(=O)=O)c(C)n1-c1ccccc1F	94	85*	68*	-15	9	70*
C=CCNC(=O)c1ccc2c3n(nc2c1)-c1ccccc1CO3	.	86*	84*	.	.	84*
CCOc1ccc(NC(=O)c2ccccc2O)cc1	83	58*	68*	-3	24	64*
COc1cccc(-c2nc(-c3ccccn3)no2)c1	19	.	76*	60*	95*	81*
CCOc1ccc(OCc2cccc(C(=O)O)c2)cc1	.	84*	59*	.	.	58*
COc1cc(C(=O)N/N=C(\c2ccccc2)c2ccccn2)cc(OC)c1OC	96	31	26	3	8	29
CCN(CC)CCN1C(=O)C(=O)/C(=C(/O)c2c(C)[nH]c(C(=O)OC)c2C)C1c1cccnc1 (stereo not given)	103	1	20	3	1	.
CC(=O)Nc1ccc(/C=N/Nc2nncc3ccccc23)cc1	.	41	.	.	.	.
CCOc1ccc(-c2ccc(SCC(=O)Nc3nnc(CC)s3)nn2)cc1	77	67*	70*	-17	31	68*
O=C1OC(COCC#Cc2ccccc2)CN1c1ccccc1 (stereo not given)	.	-17	.	.	.	.
CN1CCN(C(=O)c2cc3c(c(-c4cccc(-c5cccnc5)c4)n2)[C@@H](CCO)N(C(=O)CC2CC2)C3)CC1	.	-3	.	.	.	.
FC(F)Oc1ccc(-c2c[n+]3c(n2-c2ccccc2)CCCCC3)cc1	.	14	-4	.	.	.
Cc1nc2cc(NC(=O)Nc3ccccc3Cl)ccc2n1C	30	73*	71*	40*	84*	72*
CC(=O)N(C)C1=C(N2CCOCC2)C(=O)c2ccccc2C1=O	108	90*	24	-2	-5	27
COc1ccc(CCC(=O)N2CCCC(Nc3ccc(C)c(C)c3)C2)cc1OC (stereo not given)	.	-7	.	.	.	.
Cc1cccnc1C(NC(=O)C1CCN(Cc2ccc(Oc3ccccc3)cc2)CC1)c1ccc(F)cc1 (stereo not given)	.	15	.	.	.	.
SMILES	STAT3 activator	C8 TRAIL sens	PPC-1+TRAIL kill	STAT1 inh	STAT3 inh	PPC-1 tox
COc1cc(O)c(C(C)=O)c(CC(=O)O)c1	.	0	15	.	.	.
O=C(NCc1ccccc1)c1ccc(NC(=O)C2CCCC2)cc1	.	0	.	.	.	.
O=C(C1CCCCC1)N1C[C@@H](O)[C@H](n2cc(-c3ccc(F)cc3)nn2)C[C@@H]1c1ccccc1	.	29	.	.	.	.
CSc1ccc(S(=O)(=O)NC2CCCCCC2)cc1	108	-9	0	7	-4	1
CCCCn1c(N)c(N(CCOC)C(=O)CSc2n[nH]c(-c3ccc(C)cc3)n2)c(=O)[nH]c1=O	.	1	.	.	.	.
COc1cc(NC(=O)COc2ccc(-n3cnnn3)cc2)cc(OC)c1OC	.	6	.	.	.	.
Cc1ccc(-n2nnc(-c3nccn3C)n2)cc1	.	71*	55*	31	.	53*
Cc1cc(Nc2ccc(C)c(Cl)c2)nc(N2CCOCC2)n1	.	8	-2	.	.	.
CCOC(=O)c1nn(-c2ccc3c(c2)OCCO3)cc1O	86	54*	48	2	20	49
CCC(C)c1ccc(-c2cc(C(=O)OCC(=O)Nc3cc(C)on3)c3ccccc3n2)cc1 (stereo not given)	83	83*	83*	-9	20	80*
CCN(CC)S(=O)(=O)c1cccc(-c2nnc(SCCCC(=O)c3ccccc3)o2)c1	99	-8	3	10	5	.
O=C1/C(=C\c2ccncc2)CCc2ccccc21	.	20	.	.	.	.
COC(=O)c1cccc(S(=O)(=O)N2CCC(n3nnc4cc(F)ccc43)CC2)c1	97	-1	10	8	8	24
O=C1c2ccccc2C(=O)C1c1ccnc2ccccc12	53	90*	86*	43*	58*	87*
CCOC(=O)C1CCN(c2ccc(-c3cccs3)nn2)CC1	.	40	.	.	.	.
O=C(O)COc1ccc(NC(=O)c2ccc3c(c2)C(=O)N(Cc2ccccc2)C3=O)cc1	.	2	.	.	.	.
CC1=CC(=O)O[C@@H]1[C@@]1(C)C[C@H]2OC(=O)C[C@H]3[C@@H](C)C(=O)C(O)=C1[C@@]23CO	.	7	.	.	.	.
Cc1noc(/C=C/N(C)C)c1S(=O)(=O)N(C)CC(=O)N1CCc2ccccc21	104	.	15	-2	0	.
